Assay [1] deals with Rattus norvegicus. Kind of assay: Effect in rat pleural Carrageenan test (exudate white blood cells (WBC)); No significant effect at 28 umol/kg (Not active). In kind it is functional, organism-based.
Assay [2] relates to Rattus norvegicus. Kind of assay: Inhibition of pleural reverse passive Arthus reactions (RPAR) in rat (exudate volume); No significant inhibition at 56 umol/kg (Inactive). Format: functional, organism-based. In a few lines:
(§1)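 Fasted male rats were given BSA intravenously, then about 1 h later rabbit anti-BSA intrapleurally. Oral dosing was 30 min before the challenge. After 4 h the rats were killed and pleural exudate fluid volume and white blood cell accumulation were determined. ED50 with 95% confidence limits came from least-squares regression.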

Assay [3] concerns Rattus norvegicus. Kind of assay: Effective dose of compound for 40% inhibition of rat dermal reverse passive Arthus reaction (RPAR) on peroral administration; No significant inhibition at 56 umol/kg (Inactive). In kind it is functional, organism-based. In a few lines: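 Fasted male rats received BSA intravenously and about 1 h later a challenge of rabbit anti-BSA given intradermally. Compound was dosed orally 30 min before the challenge. Rats were killed 4 h later and dermal lesion size was measured. ED40 with 95% confidence limits came from least-squares regression.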

For assay [4], the system named is Rattus norvegicus. Kind of assay: Inhibition of pleural reverse passive Arthus reactions (exudate white blood cells (WBC)); No significant inhibition at 56 umol/kg (Inactive). In kind it is functional, organism-based. In a few lines:
as §1

For assay [5], the species on record is Rattus norvegicus. Kind of assay: Effect in rat pleural Carrageenan test (exudate volume). In kind it is functional.

Active and inactive are the calls of the source. The rule behind the calls is not given here.

Usually ED50 stands for the midpoint of the dose-response relation. With `COc1ccc2c(c1)c(CC(=O)O)c(C)n2C(=O)c1ccc(Cl)cc1` [INDOMETHACIN], the ED50 entry with Rattus norvegicus [1], with Rattus norvegicus [2] and with Rattus norvegicus [4] was “inactive” each time. Moreover, in the assay with Rattus norvegicus [3], the ED40 entry was “inactive”. The ED50 in the assay filed under Rattus norvegicus [5] is 1.1 µmol/kg.
